From ChEMBL document CHEMBL4699419, “Antileishmanial assessment of isoxazole derivatives against L. donovani” (RSC Med Chem, 2020)
pIC50: −log10 of the molar value. The source made the active and inactive calls. The calls are words filed in the database; no cut-off is given here.

How the values were obtained:
Leishmania donovani [1] = experiment: (§1) Antileishmanial activity against Leishmania donovani amastigotes infected in golden hamster assessed as reduction in parasite burden in spleen at 50 mg/kg, ip initiated after 2 days of pre-treatment biopsy administered for 5 days and measured on day 7 by giemsa staining based assay relative to control; assay type: functional; conditions: for inhibition in vivo at 50 mg/kg: 168 h, time 7 day
In short: (§2)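 Male inbred golden hamsters, 40–45 g, infected with L. donovani. Animals with +1 infection on pre-treatment spleen biopsy randomized, five per group. Intraperitoneal dosing in a vehicle of 10% Tween-80/ethanol (70:30) in ddH2O, 10% final, began 2 days after biopsy and ran 5 consecutive days; vehicle-only controls. Giemsa-stained spleen biopsies taken on day 7 or 28; percentage inhibition computed from initial, treated and untreated-control amastigote counts.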

Leishmania donovani [2] = experiment: as §1, with “28” for “7”; assay type: functional; conditions: for inhibition: time 28.0 day; in short: as §2
[3] = Cytotoxicity against mouse J774A1 cells assessed as reduction in cell viability incubated for 48 hrs by MTT assay; assay type: cell-based, J774.A1
In short: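 J774A.1 macrophages, 0.2 × 10^6 per well, incubated overnight at 37 °C in 5% CO2, then exposed to compounds in DMSO for 48 h, with DMSO dilutions as controls. Viability read by MTT formazan at 600 nm. CC50 = 50% viability reduction versus medium-only cells, from probit regression; three independent experiments.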

Leishmania donovani [4] = experiment: Antileishmanial activity against Leishmania donovani MHOM/IN/80/Dd8 promastigotes harboring luciferase reporter gene infected in mouse J774 cells assessed as inhibition of amastigote growth incubated for 72 hrs by Steady-Glo luminescence assay; assay type: functional, organism-based; conditions: Leishmania donovani, MHOM/IN/80/Dd8, J774, 72 h; read-out: IC50
In short: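 J774A.1 mouse macrophages (2 × 10^5 per well, RPMI-1640 + 10% FCS, 37 °C CO2) infected after 24 h with stationary-phase luciferase-transgenic promastigotes at 1:10 macrophage:parasite; compounds in complete medium for 72 h at 37 °C. Medium swapped for PBS, Steady-Glo added, luminescence read; % inhibition vs untreated control RLU. IC50 by Probit log dose/response regression, three independent experiments.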

Leishmania donovani [5] = experiment: Antileishmanial activity against late log phase promastigote stage of Leishmania donovani MHOM/IN/80/Dd8 harboring luciferase reporter gene incubated for 72 hrs by Steady-Glo luminescence assay; assay type: functional, organism-based; conditions: Leishmania donovani, MHOM/IN/80/Dd8, 72 h; read-out: IC50
In short: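 Luciferase-transfected promastigotes kept at 25 ± 1 °C in medium 199 + 10% heat-inactivated FCS + G418 (20 μg ml–1). Late-log cells (5 × 10^5 per well) grown 72 h with graded compound concentrations from DMSO, DMSO dilution controls. Aliquot mixed 1:1 with Steady-Glo, luminescence (RLU) read; % inhibition vs control. IC50 by Probit regression, three independent experiments.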

[6] = Selectivity index, ratio of CC50 for mouse J774.A1 cells to IC50 for amastigote form of Leishmania donovani MHOM/IN/80/Dd8; assay type: toxicity; conditions: read-out: Ratio CC50/IC50
In short: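 Macrophages infected at a 1:10 ratio with stationary promastigotes, then treated 72 h at 37 °C; luminescence read with Steady-Glo. IC50 values from probit analysis.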

COC(=O)c1c(NCCCCNc2ccnc3cc(Cl)ccc23)noc1-c1cc2c(cc1[N+](=O)[O-])OCO2
inhibition in vivo at 50 mg/kg (Leishmania donovani [1]): 20%
inhibition in vivo at 50 mg/kg (Leishmania donovani [2]; 672 h, time 28 day): 4.38%
CC50 at 48 h [3]: 67.7 µM
pIC50 (Leishmania donovani [4]): 5.07
pIC50 (Leishmania donovani [5]): 5.35
selectivity ratio [6]: 7.97

COC(=O)c1c(NCCNc2ccnc3cc(Cl)ccc23)noc1-c1ccccc1F
CC50 at 48 h [3]: 3.42 µM
pIC50 (Leishmania donovani [4]): 5.83
pIC50 (Leishmania donovani [5]): 5.76
selectivity ratio [6]: 2.32

O=C(NCc1ccc(F)cc1)c1c([N+](=O)[O-])noc1-c1ccc(Cl)cc1Cl
CC50 at 48 h [3]: 86.4 µM
pIC50 (Leishmania donovani [4]): 4.30
pIC50 (Leishmania donovani [5]): 5.61
selectivity ratio [6]: 1.7

COC(=O)c1c(NCCCN2CCOCC2)noc1-c1ccc(Cl)cc1Cl
CC50 at 48 h [3]: 73 µM
pIC50 (Leishmania donovani [4]): 4.67
pIC50 (Leishmania donovani [5]): 5.59
selectivity ratio [6]: 3.44

CC(C)CCNC(=O)c1c([N+](=O)[O-])noc1-c1ccc([N+](=O)[O-])cc1
CC50 at 48 h [3]: 67 µM
pIC50 (Leishmania donovani [4]): 4.76
pIC50 (Leishmania donovani [5]): 5.52
selectivity ratio [6]: 3.85

COC(=O)c1c(NCCNc2ccnc3cc(Cl)ccc23)noc1-c1ccc([N+](=O)[O-])cc1
inhibition (Leishmania donovani [1]; time 7.0 day): inactive
inhibition (Leishmania donovani [2]): inactive
CC50 at 48 h [3]: 3.79 µM
pIC50 (Leishmania donovani [4]): 6.04
pIC50 (Leishmania donovani [5]): 5.73
selectivity ratio [6]: 4.16

O=C(c1c([N+](=O)[O-])noc1-c1ccc([N+](=O)[O-])cc1)N1CCOCC1
CC50 at 48 h [3]: 66 µM
pIC50 (Leishmania donovani [4]): 4.81
pIC50 (Leishmania donovani [5]): 5.57
selectivity ratio [6]: 4.22

O=C(NCCN1CCOCC1)c1c([N+](=O)[O-])noc1-c1ccc([N+](=O)[O-])cc1
CC50 at 48 h [3]: 76.5 µM
pIC50 (Leishmania donovani [4]): 4.66
pIC50 (Leishmania donovani [5]): 5.55
selectivity ratio [6]: 3.49

COc1ccc(CNC(=O)c2c([N+](=O)[O-])noc2-c2ccc(Cl)cc2)cc1OC
CC50 at 48 h [3]: 106 µM
pIC50 (Leishmania donovani [4]): 5.49
pIC50 (Leishmania donovani [5]): 5.52
selectivity ratio [6]: 33

COC(=O)c1c(NCc2ccc(OC)c(OC)c2)noc1-c1ccc(Cl)cc1Cl
CC50 at 48 h [3]: 7.58 µM
pIC50 (Leishmania donovani [4]): 5.63
pIC50 (Leishmania donovani [5]): 5.35
selectivity ratio [6]: 3

COC(=O)c1c([N+](=O)[O-])noc1-c1ccccc1F
inhibition in vivo at 50 mg/kg (Leishmania donovani [1]): 36%
inhibition (Leishmania donovani [2]): inactive
pIC50 (Leishmania donovani [4]): 4.79
pIC50 (Leishmania donovani [5]): 5.54
selectivity ratio [6]: 2.19

O=C(Nc1ccccc1)c1c([N+](=O)[O-])noc1-c1ccc(Cl)cc1Cl
CC50 at 48 h [3]: 67.3 µM
pIC50 (Leishmania donovani [4]): 5.22
pIC50 (Leishmania donovani [5]): 5.57
selectivity ratio [6]: 11.3

COc1ccc(CNC(=O)c2c([N+](=O)[O-])noc2-c2ccc(Cl)cc2Cl)cc1OC
CC50 at 48 h [3]: 81.8 µM
pIC50 (Leishmania donovani [4]): 5.71
pIC50 (Leishmania donovani [5]): 5.28
selectivity ratio [6]: 41.9

COC(=O)c1c(NCc2ccccc2)noc1-c1ccc(Cl)cc1Cl
CC50 at 48 h [3]: 54.1 µM
pIC50 (Leishmania donovani [4]): 5.78
pIC50 (Leishmania donovani [5]): 4.45
selectivity ratio [6]: 32.8

COC(=O)c1c([N+](=O)[O-])noc1-c1ccccc1Br
CC50 at 48 h [3]: 34.8 µM
pIC50 (Leishmania donovani [4]): 4.49
pIC50 (Leishmania donovani [5]): 6.47
selectivity ratio [6]: 1.08

CCN(CC)CCNc1noc(-c2ccc([N+](=O)[O-])cc2)c1C(=O)OC
CC50 at 48 h [3]: 69.2 µM
pIC50 (Leishmania donovani [4]): 5.09
pIC50 (Leishmania donovani [5]): 4.59
selectivity ratio [6]: 8.49

O=C(NCc1cccc(Cl)c1Cl)c1c([N+](=O)[O-])noc1-c1ccc(Cl)cc1Cl
CC50 at 48 h [3]: 81.8 µM
pIC50 (Leishmania donovani [4]): 5.85
pIC50 (Leishmania donovani [5]): 5.46
selectivity ratio [6]: 58

COC(=O)c1c(NCCNc2ccnc3cc(Cl)ccc23)noc1-c1ccccc1[N+](=O)[O-]
CC50 at 48 h [3]: 73.6 µM
pIC50 (Leishmania donovani [4]): 4.73
pIC50 (Leishmania donovani [5]): 5.46
selectivity ratio [6]: 3.94

O=C(NCc1cccc(Br)c1)c1c([N+](=O)[O-])noc1-c1ccc(Cl)cc1Cl
CC50 at 48 h [3]: 71.2 µM
pIC50 (Leishmania donovani [4]): 5.11
pIC50 (Leishmania donovani [5]): 5.52
selectivity ratio [6]: 9.19

COC(=O)c1c(NCCCNc2ccnc3cc(Cl)ccc23)noc1-c1ccc([N+](=O)[O-])cc1
CC50 at 48 h [3]: 106 µM
pIC50 (Leishmania donovani [4]): 5.50
pIC50 (Leishmania donovani [5]): 5.47
selectivity ratio [6]: 33.9

COC(=O)c1c(NCCNc2cc(C(F)(F)F)nc3c(C(F)(F)F)cccc23)noc1-c1ccccc1F
CC50 at 48 h [3]: 80.4 µM
pIC50 (Leishmania donovani [4]): 4.75
pIC50 (Leishmania donovani [5]): 4.36
selectivity ratio [6]: 4.52
